Assay outcomes as filed in PubChem BioAssay.
Many of the other results were omitted from the sample, so hits are more common in it than they were.
pCIP destab: lowers stability of the mouse p/CIP coactivator protein; Q05BA5; F442A p/CIP-EGFP cells, EGFP fluorescence, 16 h; decrease of EGFP signal, % at 10 µM; 290,000 compounds, 0.01% hits; AID 1984;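 active = EGFP signal decrease of at least 30% at 10 µM or well 3 SD below plate mean, unless failing retest; inactive = the rest, including hits failing retest or dose response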
Target sequence (Q05BA5 1-1403): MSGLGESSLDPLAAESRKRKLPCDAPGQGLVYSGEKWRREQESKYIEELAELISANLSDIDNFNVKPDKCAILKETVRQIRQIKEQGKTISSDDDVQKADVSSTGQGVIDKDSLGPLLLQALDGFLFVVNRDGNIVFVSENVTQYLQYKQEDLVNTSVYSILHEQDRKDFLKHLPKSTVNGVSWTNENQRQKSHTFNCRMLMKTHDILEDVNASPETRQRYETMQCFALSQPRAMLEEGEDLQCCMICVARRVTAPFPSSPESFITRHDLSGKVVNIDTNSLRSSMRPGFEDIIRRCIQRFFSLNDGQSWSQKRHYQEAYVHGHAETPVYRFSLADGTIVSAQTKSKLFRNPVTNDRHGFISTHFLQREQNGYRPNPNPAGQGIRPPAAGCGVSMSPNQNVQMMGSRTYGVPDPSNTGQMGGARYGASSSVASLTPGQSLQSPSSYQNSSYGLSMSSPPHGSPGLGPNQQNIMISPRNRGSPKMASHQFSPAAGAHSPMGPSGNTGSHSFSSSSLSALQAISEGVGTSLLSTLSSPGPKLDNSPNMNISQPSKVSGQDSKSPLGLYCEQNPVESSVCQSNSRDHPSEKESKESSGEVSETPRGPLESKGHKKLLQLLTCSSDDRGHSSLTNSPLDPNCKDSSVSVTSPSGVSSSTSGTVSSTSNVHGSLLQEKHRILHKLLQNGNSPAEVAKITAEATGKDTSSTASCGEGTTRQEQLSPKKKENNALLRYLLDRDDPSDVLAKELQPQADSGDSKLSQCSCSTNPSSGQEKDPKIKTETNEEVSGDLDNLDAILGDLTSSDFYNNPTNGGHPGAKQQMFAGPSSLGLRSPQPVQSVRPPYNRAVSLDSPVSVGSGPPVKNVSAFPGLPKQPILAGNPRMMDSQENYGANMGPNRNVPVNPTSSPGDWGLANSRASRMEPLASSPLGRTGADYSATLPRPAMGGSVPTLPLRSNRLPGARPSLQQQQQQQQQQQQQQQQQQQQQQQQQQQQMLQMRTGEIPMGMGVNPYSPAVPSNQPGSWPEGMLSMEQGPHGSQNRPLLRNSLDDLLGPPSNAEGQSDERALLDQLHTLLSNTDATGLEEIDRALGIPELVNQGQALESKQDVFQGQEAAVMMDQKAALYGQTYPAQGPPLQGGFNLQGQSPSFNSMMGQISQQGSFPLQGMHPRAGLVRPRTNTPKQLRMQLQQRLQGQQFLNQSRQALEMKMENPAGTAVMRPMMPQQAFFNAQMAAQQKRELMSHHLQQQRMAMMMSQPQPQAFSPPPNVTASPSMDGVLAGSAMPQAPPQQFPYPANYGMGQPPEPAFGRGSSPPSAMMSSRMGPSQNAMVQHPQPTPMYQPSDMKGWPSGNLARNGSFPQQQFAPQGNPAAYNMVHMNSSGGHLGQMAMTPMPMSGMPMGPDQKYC
Cl transport mod: KCC2 (human) Cl- transport modulation; 190,000 compounds, 2.2% hits; KCC2 cells, thallium flux FluoZin-2 fluorescence; B-score of Tl+ flux slope (higher = more flux/activation; lower = inhibition) at 10 µM; AID 1456; Q9H2X9;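 active = thallium flux slope and its plate-corrected score both differing from the plate sample mean at a set confidence after two filtering rounds, in either direction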;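 also: slope of fluorescence scaled to starting intensity during 10 to 20 s after thallium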
ABCB6 inh MLPCN: blocks the human ABCB6 transporter | K562-ABCB6 porphyrin accumulation, flow cytometry, 1 h; hits give low values | fluorescence ratio to DMSO, % at 10 µM | Q9NP58 | 360,000 compounds, 0.19% hits;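 active = fluorescence ratio to DMSO below 75%, the collection mean minus 3 SD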;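 also: signal is porphyrin accumulated inside mitochondria; 100% equals median channel fluorescence of DMSO control wells; lower ratio means ABCB6 inhibition with less porphyrin fluorescence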
V-ATPase pH: yeast V-ATPase proton transport regulation by pHLuorin; response, % at 10 µM; S. cerevisiae, pHLuorin cytosolic pH fluorescence; 350,000 compounds, 0.37% hits; in the data active = response mostly above about 7.3%, no sharp cut-off; inactive = mostly below about 5.4%; also: actives read high
Dynein transport: dynein cargo transport inhibition. 3617.4 mouse cells, GR-EGFP nuclear translocation imaging; test concentration mostly 20 µM; stimulated with dexamethasone, 1 µM; hits give low values. z-score, hits read low. 220,000 compounds, 0.47% hits. AID 1381;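 active = plate z-score of nuclear minus cytoplasmic receptor signal below a set negative limit, without overly bright fluorescence or cell loss, cut at about -3.5 in these data, passing the limit was not always enough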;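 also: z-score of nuclear minus cytoplasmic ring GR-EGFP intensity difference per well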
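Also added – dexamethasone, 1.0 µM final · Buffer or medium – tet-free, stripped-serum medium · Schedule – induction 48 h, compound 1 h, agonist 30 min · Detection – formaldehyde fixation, Hoechst nuclear stain, 10x automated fluorescence imaging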
ABCB6 inh CP1: blocks the human ABCB6 transporter; 700 tested, under 10 active; ratio response (% of DMSO), % at 10 µM; shares compounds with ABCB6 inh MLPCN; K562-ABCB6 porphyrin accumulation, flow cytometry, 1 h; hits give low values;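 active = repeat-averaged ratio response below 75% of DMSO, the collection mean minus 3 SD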;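 also: median porphyrin fluorescence at 575 nm with 488 nm excitation from mitochondria; lower ratio means less porphyrin signal so ABCB6 inhibition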
Starred values were filed as active, the others as inactive; / = no result given.

SMILES	pCIP destab	Cl transport mod	ABCB6 inh MLPCN	V-ATPase pH	Dynein transport	ABCB6 inh CP1
C[C@H](NC(=O)Nc1ccccc1F)C(=O)O	1.5	0.0859	97.0	0.5	-0.416	/
N#Cc1nn(-c2ccccc2)nc1N1CCCCC1	-8.3	-0.12	69.0*	2.2	0.376	95.0
O=c1c2c3c(sc2n2cnnc2n1CCc1ccccc1)CCCC3	-19.6	/	66.0*	-4.7	0.22	101.0
COc1cccc(CNC(=O)c2ccc(NC(=O)CC3SC(N4CCCC4)=NC3=O)cc2)c1 (stereo not given)	/	/	95.0	-0.9	/	/
Cc1cc(NC(=O)c2c(F)cccc2F)n(-c2nc3ccccc3[nH]2)n1	-3.5	0.943	71.0*	-2.7	0.833	95.0
CCN1CCN(C(=O)CCc2nnc3ccc(N4CCC5(CC4)OCCO5)nn23)CC1	-8.8	/	95.0	3.7	/	102.0
c1ccc(COc2cccc(-c3cc4nc(NCc5ccc6c(c5)OCO6)ccn4n3)c2)cc1	/	/	68.0*	/	/	97.0
Nc1nc(NCc2ccccc2)nc(Nc2cccc(F)c2)c1[N+](=O)[O-]	-8.9	/	41.0*	-1.0	-0.615	101.0
CC(C(=O)NC(=O)NC1CCCCC1)N1CCN(C(c2ccccc2)c2ccccc2)CC1 (stereo not given)	1.6	-0.602	73.0*	-2.5	0.314	100.0
COc1ccccc1C(=O)Nc1cc(-c2ccc(C)cc2)no1	2.3	/	69.0*	0.5	/	97.0
Cc1csc(SCC(=O)NC2CCCCC2)n1	-6.5	-1.02	92.0	-0.7	-0.427	/
Cc1cc(Br)cn2c(Cc3ccsc3)c(-c3ccco3)nc12	/	/	102.0	/	/	/
COc1ccccc1NC(=O)c1ccc(S(=O)(=O)N2CCCC(C)C2)cc1 (stereo not given)	-9.5	/	91.0	-4.0	/	/
COc1cc(C)c(CN2CCN(c3ncccn3)CC2)cc1C	/	/	16.0*	4.2	/	97.0
O=C(Nn1cnnc1)c1cc(Br)ccc1Cl	-112.1	/	96.0	-1.1	/	/
CCCCCN(C(=O)CCC(=O)OCC(=O)Nc1ccc(C)cc1F)c1c(N)n(CCCC)c(=O)[nH]c1=O	-1.9	/	96.0	5.1	/	/
C/C=C1\COC(C(=O)NCc2ccccc2)(C(F)(F)F)C=C1C=C(C)C (stereo not given)	/	/	100.0	5.0	/	/
CSCCC(NC(N)=O)C(=O)N(C)CC(=O)Nc1cc(C)ccc1C (stereo not given)	-6.2	/	69.0*	1.1	0.934	100.0
CCOc1cc2c3c(c1)C(C)=CC(C)(C)N3C(=O)C2=O	-2.4	-0.103	106.0	5.0	-0.409	/
